Bioassay records as filed in PubChem BioAssay.
SENP8 block-1 = inhibitors of human SENP8 protease; purified SENP8, Z-RLRGG-aminoluciferin cleavage, luminescence; inhibition, % at 10 µM; 330,000 compounds, 1.2% hits; in the data active means inhibition above about 50%
SENP7 block = inhibitors of human SENP7 protease | Q9BQF6 | recombinant SENP7, Z-RLRGG-aminoluciferin luminescence, 40 min | inhibition, % at 5 µM | 330,000 compounds, 1.5% hits | AID 434973;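 active means inhibition above about 50% at the single test dose, limit read from the data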;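 further: plate controls were DMSO with enzyme for no effect and no enzyme buffer wells for full effect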
SENP6 block = blocks the human protease SENP6 | Q9GZR1 | Recombinant SENP6 catalytic domain, aminoluciferin luminescence | inhibition, % at 10 µM | 330,000 compounds, 1.8% hits;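 active means inhibition above about 50% at the single tested dose, limit read from the data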;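 further: plate controls were DMSO wells with enzyme for no effect and DMSO wells lacking enzyme for full effect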
Target sequence (Q9GZR1 628-1112 limits assumed): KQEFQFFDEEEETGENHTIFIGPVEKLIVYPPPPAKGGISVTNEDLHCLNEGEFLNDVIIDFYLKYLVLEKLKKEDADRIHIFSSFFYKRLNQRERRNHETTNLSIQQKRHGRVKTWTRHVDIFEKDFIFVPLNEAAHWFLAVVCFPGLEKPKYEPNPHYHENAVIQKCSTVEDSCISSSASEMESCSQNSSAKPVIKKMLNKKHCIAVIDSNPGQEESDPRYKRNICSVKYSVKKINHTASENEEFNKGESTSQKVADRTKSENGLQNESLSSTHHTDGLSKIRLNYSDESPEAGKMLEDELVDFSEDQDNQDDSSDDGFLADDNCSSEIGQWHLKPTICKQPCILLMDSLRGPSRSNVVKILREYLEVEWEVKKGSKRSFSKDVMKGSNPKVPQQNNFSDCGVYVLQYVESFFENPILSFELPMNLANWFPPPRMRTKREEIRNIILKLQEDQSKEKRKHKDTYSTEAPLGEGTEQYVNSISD
SENP8 block-2 = blocks human SENP8 cleavage of Nedd8 substrate; Q96LD8; recombinant SENP8, Nedd8 substrate fluorescence; inhibition, % at 20 µM; 360,000 compounds, 0.64% hits; AID 602440; in the data active means inhibition mostly above about 40%, no sharp cut-off; inactive means mostly below about 27%
SENP1 FRET inh = SENP1 (human) catalytic domain inhibition; 360,000 compounds, 0.21% hits; Q9P0U3; recombinant SENP1 catalytic domain, CyPet-SUMO1-YPet FRET cleavage; inhibition, % at 10 µM;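 active means inhibition at least 30% at 10 µM, raw YFP signal under a set limit, fluorescence ratio 0.5 to 1.5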;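 further: 0% = enzyme with DMSO and 100% = no enzyme wells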
Target sequence (Q9P0U3 419-644 limits assumed): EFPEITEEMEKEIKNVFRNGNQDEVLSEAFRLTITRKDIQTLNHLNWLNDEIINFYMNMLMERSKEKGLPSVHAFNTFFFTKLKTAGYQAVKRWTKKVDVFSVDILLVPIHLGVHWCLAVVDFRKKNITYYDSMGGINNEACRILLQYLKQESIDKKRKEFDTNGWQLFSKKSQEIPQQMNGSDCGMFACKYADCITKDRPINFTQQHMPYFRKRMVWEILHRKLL
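Assay system: hSENP1 catalytic domain, recombinant. Amount: SENP1 enzyme, 20 pM final. Schedule: 50 min reaction, RT, dark. Technique: FRET, CFP and YFP emission. Control set: no-enzyme wells low, DMSO-plus-enzyme wells high control.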
SENP8 conf = human SENP8 inhibition, confirmed; shares compounds with SENP7 block; Recombinant SENP8, Z-RLRGG-aminoluciferin luminescence, 60 min; inhibition, % at 12.5 µM; 6,200 compounds, 40% hits; AID 488912;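 active means mean inhibition across replicates above about 50%, limit read from the data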
SENP6 confirm = human SENP6 inhibition, confirmed | shares compounds with SENP7 block | recombinant SENP6, Z-RLRGG-aminoluciferin luminescence | inhibition, % at 12.5 µM | 6,200 compounds, 58% hits
SENP7 conf = human SENP7 inhibition, confirmed; shares compounds with SENP7 block; recombinant SENP7, Z-RLRGG-aminoluciferin luminescence, 40 min; inhibition, % at 12.5 µM; 6,200 compounds, 69% hits; AID 488917
Casp3 select = selectivity test for SENP inhibitors: human caspase-3 inhibition | shares compounds with SENP7 block | purified caspase-3, Z-DEVD-aminoluciferin luminescence, 60 min | inhibition, % at 12.5 µM | 6,200 compounds, 60% hits;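 active means mean inhibition above about 50%, limit read from the data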;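 further: plate controls were enzyme with DMSO for no effect and wells without caspase-3 for full effect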
Luc interf = interferes with luciferase luminescence in SENP counter-screen; shares compounds with SENP7 block; Pre-incubated SENP8/Z-RLRGG-aminoluciferin, luciferase luminescence interference; inhibition, % at 12.5 µM; 6,200 compounds, 39% hits; AID 488919;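 active means mean inhibition above about 50% when retested at one dose, limit read from the data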;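 further: plate controls were DMSO wells with completed reaction for no effect and substrate without enzyme for full effect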
An asterisk follows results filed as active; x = no result given. A selection: hits, their analogues and other compounds. The true share with any hit is near 2.5%.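 How the source made its calls, unless noted: active means mean inhibition above about 50% in the one-dose retest (limit read from the data); inactive means the rest.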

SMILES	SENP8 block-1	SENP7 block	SENP6 block	SENP8 block-2	SENP1 FRET inh	SENP8 conf	SENP6 confirm	SENP7 conf	Casp3 select	Luc interf
CC(C)c1c(C(=O)N/N=C/c2ccc3c(c2)OCO3)nnn1-c1nonc1N	-8.6	2.7	3.6	-72.5	-0.1	x	x	x	x	x
Cc1ccc(C(=O)Nc2ncc(Cc3ccccc3)s2)o1	51.2*	62.8*	71.2*	-9.9	-3.0	6.5	68.1*	92.1*	62.4*	56.3*
O=C(COc1ccc(Cl)cc1Cl)Nc1ccccn1	97.8*	99.7*	-9.5	9.6	-1.1	96.1*	97.8*	100.7*	96.0*	80.3*
C/C(=N\NC(=O)c1ccccc1NC(=O)c1ccc(Cl)cc1)c1ccncc1	89.1*	97.1*	96.8*	11.4	0.8	24.1	96.3*	100.6*	97.7*	18.4
O=C1NC(Cc2ccccc2)c2nc3ccccc3c(=O)n2-c2cc(Cl)ccc21 (stereo not drawn)	7.7	6.0	-15.5	x	x	x	x	x	x	x
CC(=O)Nc1nonc1NC(=O)COc1ccccc1	-5.6	1.1	-15.5	15.0	3.2	x	x	x	x	x
COc1cc(-c2cc(NC(C)=O)c3ncc(-c4ccc(F)cc4)n3c2)cc(OC)c1OC	x	x	x	-280.3	-3.4	x	x	x	x	x
N#C/C(=C(/O)C(Cl)(Cl)Cl)c1nc2ccccc2[nH]1	87.2*	74.7*	96.4*	29.1	-9.2	90.2*	90.5*	99.8*	91.3*	54.8*
Nc1cccc(-c2cn3cc(C(F)(F)F)cc(Cl)c3n2)c1	70.5*	85.7*	81.5*	-28.1	0.5	83.5*	83.9*	97.2*	85.8*	86.1*
O=C(c1ccc(Cl)cc1)N1CCN(c2ncccn2)CC1	0.9	-2.5	-4.9	5.3	4.8	x	x	x	x	x
COc1ccc(N/C=C\C(=O)c2ccc3ccccc3c2)cc1	-11.8	0.2	-11.4	-19.5	-41.5	x	x	x	x	x
OCc1ccc(N=Nc2ccccc2)cc1	23.7	54.9*	43.0	19.6	3.0	35.4	34.8	73.5*	51.7*	53.2*
O=C(CNc1ccc(C(F)(F)F)cc1)Nc1cccc(S(=O)(=O)N2CCCCC2)c1	x	x	x	17.1	2.0	x	x	x	x	x
CC(C)(C)c1cc(NC(=O)c2ccco2)no1	32.5	70.7*	66.8*	9.2	1.2	52.7*	56.6*	86.3*	83.4*	56.5*
O=C(CSc1ncccc1-c1nc2ccccc2[nH]1)N1CCc2ccccc21	-11.0	55.4*	-0.3	-178.6	-4.8	4.3	-2.3	16.0	11.4	5.6
O=C(NN/C(=N/S(=O)(=O)c1ccc(Cl)cc1)c1ccccc1)c1ccc(O)cc1	95.1*	97.2*	95.7*	-59.5	0.2	72.6*	62.6*	89.1*	87.4*	87.5*
Cc1ccc2cc(NC(=O)c3cccc(F)c3)ccc2n1	31.0	40.1	58.1*	24.9	-2.6	x	x	x	x	x
O=C(Nc1ccccn1)c1ccc(Cl)c(S(=O)(=O)N2CCc3ccccc32)c1	-4.4	-1.1	1.2	5.6	4.7	x	x	x	x	x
COc1ccc(/C(N)=N/OC(=O)c2ccc3ccccc3c2)cc1OC	x	x	x	12.9	-0.4	x	x	x	x	x
O=C(Nc1ccccc1Cl)c1ccccc1Cl	-10.1	11.5	-7.7	15.0	1.4	x	x	x	x	x
CC(C)n1nnc(-c2ccc(OCc3ccccc3F)cc2)n1	90.4*	90.3*	90.4*	-0.7	1.2	-7.6	91.3*	99.5*	82.3*	61.8*
O=C(c1ccccc1)c1cc(-c2ccccc2)on1	97.2*	100.5*	99.4*	15.6	0.8	3.7	100.9*	103.8*	98.7*	94.5*
CCCCC(=O)Nc1cc(Cl)ccc1C(=O)O	-7.3	-2.1	1.6	-1.6	-2.1	x	x	x	x	x
CC1CC(C)CN(C(=O)CN2C(=O)NC(c3ccccc3)(c3ccccc3)C2=O)C1 (stereo not drawn)	8.5	0.5	6.9	13.2	1.0	x	x	x	x	x
CN(C(=O)c1ccc(NC(=O)Cc2cccc(NC(=O)C3CCCN(C(=O)C4CC4)C3)c2)cc1)C1CC1 (stereo not drawn)	x	x	x	8.8	0.0	x	x	x	x	x
SMILES	SENP8 block-1	SENP7 block	SENP6 block	SENP8 block-2	SENP1 FRET inh	SENP8 conf	SENP6 confirm	SENP7 conf	Casp3 select	Luc interf
N/C(=N\OC(=O)c1ccc2c(c1)OCO2)c1cccnc1	50.8*	80.4*	74.3*	13.5	1.6	57.7*	57.1*	86.8*	87.8*	69.3*
CCOc1ccc(N=C(/C(C(=O)C(=O)N2CCOCC2)=C(/O)c2ccccc2)c2ccccc2)cc1	6.4	13.7	18.2	10.7	-1.8	x	x	x	x	x
C=CCNC1=C(Cl)C(=O)c2ccccc2C1=O	20.6	16.6	59.0*	72.0*	-3.7	20.5	50.0*	18.8	31.0	8.8
O=C1NC(=O)c2c(Br)c(Br)c(Br)c(Br)c21	x	x	x	15.1	1.8	x	x	x	x	x
COc1cc(/C=N/NC(=O)c2cccc(S(=O)(=O)N3CCCC3)c2)cc(OC)c1O	-11.2	1.1	-16.9	-64.7	4.0	x	x	x	x	x
COc1ccc(OC)c(CNc2ccc3c(c2)nc(C)n3C)c1	12.0	-3.4	1.1	-71.5	0.7	x	x	x	x	x
c1cncc(-c2nc(-c3ccc4c(c3)OCO4)cs2)c1	49.9	68.8*	73.1*	-103.8	-1.5	44.4	69.3*	87.3*	61.4*	13.3
Fc1cccc(NC(=S)N2CCc3ccccc32)c1	9.7	2.2	56.9*	5.8	3.6	11.7	2.1	10.1	3.4	16.9
COCCNC(=O)/C(C#N)=C/c1ccc(O)cc1	77.4*	81.6*	91.5*	6.9	-42.6	11.6	78.7*	95.7*	83.0*	79.8*
O=C(Nc1cccc(F)c1)c1ccc2c(c1)OCCO2	87.1*	93.2*	89.0*	2.5	2.4	-3.7	87.5*	99.2*	89.7*	88.9*
CS(=O)(=O)N1CCN(c2ccc(NC(=O)c3ccc([N+](=O)[O-])o3)cc2)CC1	x	x	x	39.0	2.1	x	x	x	x	x
CC(=O)N1CCN(C(=O)OC2CC3CC2[C@H]2CCCCN2C3=O)CC1 (stereo partly drawn)	x	x	x	8.9	2.3	x	x	x	x	x
C=CC(=O)Nc1cccc(N(C)c2ccnc(Nc3ccc(N4CCN(C)CC4)cc3)n2)c1	x	x	x	11.6	-1.9	x	x	x	x	x
O=C(Cn1ncc(Cl)c(Cl)c1=O)Nc1ccc2c(c1)OCO2	-1.6	13.2	8.6	13.6	0.0	x	x	x	x	x
CCN1CCN(C(c2cccs2)C(C)NC(=O)C(=O)N2CCCCC2)CC1 (stereo not drawn)	-2.4	11.9	-4.9	17.2	0.8	x	x	x	x	x
